DNMT1 inh: inhibitors of human DNMT1; P26358; DNMT1 molecular beacon, Hinp1I cleavage, fluorescence; inhibition (reported as % activation of signal), % at 10 µM; 360,000 compounds, 0.83% hits; AID 588458; in the data active = inhibition above about 50%
Scp1 inh: inhibitors of human Scp-1 phosphatase; inhibition, % at 20 µM; 340,000 compounds, 0.88% hits; Recombinant Scp1, phosphopeptide, malachite green phosphate absorbance; Q9GZU7; AID 493091;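 active = inhibition above about 50% at 20 µM, limit read from the data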
Target sequence (Q9GZU7 76-261 limits assumed): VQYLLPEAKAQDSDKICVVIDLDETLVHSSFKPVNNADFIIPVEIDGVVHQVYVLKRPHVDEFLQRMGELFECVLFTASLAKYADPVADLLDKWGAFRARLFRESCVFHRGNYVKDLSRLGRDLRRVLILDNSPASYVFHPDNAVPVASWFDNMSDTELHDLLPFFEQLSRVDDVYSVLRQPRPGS
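Assay system: SCP-1 catalytic fragment, aa 76-261 | Buffer or medium: Tris acetate buffer pH 5.5 with MgCl2 and Tween-20 | Compound: One concentration, 20 µM, with 1.0% DMSO | Also added: Phospho 17-mer peptide substrate | Signal: Absorbance at 630 nm | Incubation: 45 min enzyme reaction at room temperature | Measure: % inhibition of SCP-1 phosphate liberation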
GRK2 inh: blocks RNA aptamer binding to human GRK2; P25098; bead flow cytometry, FAM-aptamer displacement from GRK2; inhibition of aptamer binding, % at 10 µM; 330,000 compounds, 0.59% hits; AID 488847;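 active = inhibition of aptamer binding above 40%, roughly 3 SD of noise, on plates passing a quality check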;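 also: median bead fluorescence of bound FAM aptamer so fluorescent compounds give negative values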
LMPTP block: LMPTP (human) inhibition. recombinant LMPTP-A, OMFP fluorogenic substrate, fluorescence intensity. AID 651560. inhibition, % at 20 µM. P24666. 360,000 compounds, 0.22% hits;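 active = compounds that cut the enzyme signal by at least half of the control window in the single-dose screen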
Target sequence (P24666 whole entry, looked up): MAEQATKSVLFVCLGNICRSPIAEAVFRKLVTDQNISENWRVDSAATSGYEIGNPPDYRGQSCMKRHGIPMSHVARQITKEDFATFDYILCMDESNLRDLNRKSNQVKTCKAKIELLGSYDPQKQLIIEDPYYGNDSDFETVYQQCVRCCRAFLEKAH
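test system = LMPTP-A | amount = 0.625 nM LMPTP-A final | reagent = fluorogenic phosphatase substrate OMFP at 400 µM final | incubation = 50 min at room temperature | benchmarks = no-enzyme low control, uninhibited high control | medium = Bis-Tris pH 6.0, DTT, detergent | signal = fluorescence intensity of OMFP turnover product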
STEP inh: inhibitors of human striatal-enriched phosphatase STEP; P54829; recombinant STEP, OMFP fluorogenic substrate, fluorescence; inhibition, % at 20 µM; AID 588621; 360,000 compounds, 0.25% hits;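 active = inhibition at 20 µM, scaled per plate between control wells, above about 37%, limit read from the data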
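Test system: STEP tyrosine phosphatase / Reagent: OMFP at 25 µM / Doses: 20 µM, 1% DMSO / Read-out: percent inhibition scaled to no-enzyme and uninhibited-enzyme controls, plate-pattern corrected / Detection: FITC-channel fluorescence of OMFP product / Medium: Bis-Tris buffer pH 6.0, 2.5 mM DTT, 0.005% Tween 20 / Schedule: 20 min at room temperature, dark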
SUMO1 PPI mod: modulators of human SUMO1-mediated protein-protein interactions; SUMO1 binding to a labelled peptide, TR-FRET, 1 h; inhibition, % at 20 µM; 360,000 compounds, 0.33% hits; in the data active = inhibition above about 37%
Target sequence (P63165 whole entry, looked up): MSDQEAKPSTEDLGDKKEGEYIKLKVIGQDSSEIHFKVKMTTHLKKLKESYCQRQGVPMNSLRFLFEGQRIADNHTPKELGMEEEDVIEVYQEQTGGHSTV
GRK2 CP1: human GRK2 inhibition confirmation, cherry pick 1. 2,000 compounds, 4% hits. shares compounds with GRK2 inh. bead-bound GRK2, FAM-aptamer displacement, flow cytometry. aptamer displacement, % at 10 µM;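 active = aptamer displacement above 40%, near three times the noise of non-fluorescent compounds, on plates passing quality checks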;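 also: negative values mostly reflect intrinsic compound fluorescence rather than true enhancement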
FAM quench CP1: quenches fluorescent RNA aptamer, GRK2 hit artifact. shares compounds with GRK2 inh. Carboxyfluorescein RNA aptamer on beads, flow cytometry quenching; stronger effect = lower value. fluorescence response (% of DMSO), % at 10 µM. 2,000 tested, under 10 active. AID 504580;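 active = compounds that quench the bead-bound fluorescent RNA probe, cutting fluorescence to under half of the solvent control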;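 also: counterscreen run without GRK2 so only probe quenching by compound is measured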
GRK2 confirm 2: confirmation of human GRK2 inhibitors binding RNA aptamer site. bead-bound GRK2, FAM-aptamer displacement, flow cytometry. AID 504782. shares compounds with GRK2 inh. 360 tested, under 10 active. inhibition of aptamer binding, % at 10 µM;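 active = inhibition of aptamer binding above 40%, about triple the noise seen with nonglowing compounds, on plates passing quality control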;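 also: negative values mostly come from compounds that fluoresce themselves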
FAM quench CP2: quenches fluorescent RNA aptamer, GRK2 hit artifact; carboxyfluorescein RNA aptamer beads, flow cytometry quenching; stronger effect = lower value; 360 tested, under 10 active; shares compounds with GRK2 inh; fluorescence response vs DMSO, % at 10 µM;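 active = response vs DMSO under 50%, meaning signal dropped by over half, treated as fluorescence quencher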;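 also: labelled aptamer on streptavidin beads without GRK2 as a quench counter-screen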
Numbers stand for hits; . = inactive; / = no result given. The list is not random: actives were taken first. Their share in the collection is about 2.1%.

SMILES | DNMT1 inh | Scp1 inh | GRK2 inh | LMPTP block | STEP inh | SUMO1 PPI mod | GRK2 CP1 | FAM quench CP1 | others
COC(=O)c1sc2ncn(N)c(=O)c2c1C | / | . | 42.0 | / | / | / | . | .
CCN1/C(=C/c2ccc3cc(C)ccc3[n+]2CC)Sc2ccccc21 | . | . | 55.0 | 72.0 | . | . | . | .
O=C(NCC1CCCO1)C1CCCN(Cc2cnn(-c3ccccc3)c2-n2cccc2)C1 (centres undefined) | . | . | . | . | . | . | . | .
COc1ccc(NC(=O)N(Cc2ccc3c(c2)OCO3)C2CC(=O)N(c3ccc(OC)cc3)C2=O)cc1 (centres undefined) | . | . | 99.0 | . | . | . | . | .
CN(C)S(=O)(=O)c1cccc(COc2ncnc3c(Cl)cc(Cl)cc23)c1 | . | . | 90.0 | . | . | . | . | .
N#CC1=C(S)N(c2ccccc2)C(c2ccco2)NC1=O (centres undefined) | . | . | 74 | . | . | . | . | .
COc1ccc(CNC(=O)C2CC=CCC2C(=O)O)cc1OC (centres undefined) | . | . | . | . | . | . | / | / | GRK2 confirm 2=.;FAM quench CP2=.
CCOC(=O)C1=C[C@@H](C(C)(C)C)N(S(=O)(=O)c2ccccc2C)[C@H]1c1ccc(Cl)cc1 | . | / | / | . | . | . | / | /
CCCS(=O)(=O)NC(=O)C1(C)CCN(C(=O)c2ccc3c(c2)OCO3)C1 (centres undefined) | . | / | / | . | . | . | / | /
O=C(Nc1cccc(-c2ccc(N3CCOCC3)nn2)c1)c1ccc(Cl)cc1 | . | . | . | . | . | . | . | .
O=C(NC(CC1CCCCC1)C(=O)O)c1ccccc1 (centres undefined) | . | . | 99.0 | . | . | . | . | .
Cc1cc(NC(=O)Nc2cccc(C(F)(F)F)c2)n(C)n1 | . | . | 74 | . | . | . | . | .
O=C(c1ccc(Cl)c(S(=O)(=O)N2CCc3ccccc3C2)c1)N1CCN(c2ccccc2)CC1 | . | . | . | . | . | . | . | .
CCCCNC(=O)c1sc(=S)n2c1[nH]c(=O)c1ccccc12 | . | . | . | . | . | . | / | /
O=C(NCCN1CCCC(O)C1)c1cc(COc2cccc(C(F)(F)F)c2)on1 (centres undefined) | . | / | / | . | . | . | / | /
COc1ccc(NC(=O)c2cc3c([nH]c4ccccc43)c(C)n2)cc1 | . | . | . | . | . | . | / | /
CN(C(=O)c1cccc(C#N)c1)c1nnc(-c2ccncc2)s1 | . | . | / | . | . | . | . | .
CC(c1nnc(SCC(=O)Nc2cccnc2Cl)n1Cc1ccccc1)N(C)C (centres undefined) | . | . | 99.0 | . | . | . | . | .
Cc1cc(C(=O)COC(=O)c2ccc(NC(=O)CC#N)cc2)c(C)n1CCc1ccc(F)cc1 | . | . | 57.0 | . | . | . | . | .
O=[N+]([O-])c1cnc(N2CCCCC2)c([N+](=O)[O-])c1 | . | . | . | . | . | . | / | /
COc1cccc(CN2CCC2(C)C(=O)Nc2ccc3c(c2)CCN3C(C)=O)c1F (centres undefined) | . | / | / | . | . | . | / | /
COc1cc(CNc2ccc3[nH]c(=O)[nH]c3c2)cc(Br)c1OCc1ccc(F)cc1 | . | . | . | . | . | . | / | /
CNC(C)C(=O)NC(C(=O)N1CCCC1C(=O)NNc1ccccc1)C(C)C (centres undefined) | . | . | 67.0 | . | . | . | . | .
CS(=O)(=O)N(Cc1ccccc1)c1ccc(C(=O)Nc2ccccc2C(=O)O)cc1 | . | . | 51 | . | . | . | . | .
Cc1noc(C)c1NC(=O)N(C)C[C@@H]1Oc2ncc(Br)cc2C(=O)N([C@@H](C)CO)C[C@H]1C | . | / | / | . | . | . | / | /
SMILES | DNMT1 inh | Scp1 inh | GRK2 inh | LMPTP block | STEP inh | SUMO1 PPI mod | GRK2 CP1 | FAM quench CP1 | others
CC(Nc1nc(-c2ccc(F)cc2)cs1)c1nc2cc(Cl)c(N3CCCCC3)cc2n1CCOCCO (centres undefined) | . | . | . | . | . | . | . | .
Cn1cnnc1SCC(=O)Nc1ccccc1Oc1ccccc1 | . | . | 50 | . | . | . | . | .
Cc1ccc(C(=O)Nc2cccc(-c3ccc(N4CCOCC4)nn3)c2)cc1 | . | . | . | . | . | . | . | .
CC(Nc1nc(-c2cccc(Br)c2)cs1)c1nc2cc(Cl)c(N3CCCCC3)cc2n1CCOCCO (centres undefined) | . | . | . | . | . | . | . | .
CCCCCC(=O)Nc1ccc(N2CCOCC2)c(S(=O)(=O)Nc2ccc(OC)cc2)c1 | . | . | 82.0 | . | . | . | . | .
CCc1cccc(NC(=O)C2CCCN2S(=O)(=O)c2ccc3c(c2)n(C)c(=O)c(=O)n3C)c1 (centres undefined) | . | . | . | . | . | . | / | /
N/C(=N\OC(=O)/C=C/c1ccccc1Cl)c1cccnc1 | . | . | 75.0 | . | . | . | . | .
COc1ccc(C=O)cc1CSc1ccccn1 | . | . | . | . | . | . | / | /
C[C@H](CO)N1C[C@H](C)[C@@H](CN(C)Cc2ccncc2)Oc2c(NS(=O)(=O)c3ccc(Cl)cc3)cccc2C1=O | . | . | . | . | . | . | / | /
COc1ccc(OC)c(NC(=O)CCS(=O)(=O)c2cc3c(cc2C)NC(=O)CO3)c1 | . | . | . | . | . | . | / | / | GRK2 confirm 2=.;FAM quench CP2=.
C=C1[C@@H](O)[C@H](Cc2ccccc2)N(Cc2ccccc2Br)S1(=O)=O | . | . | / | . | . | . | / | /
CCn1c(=S)[nH]c2c(=O)n(C)c(=O)n(C)c21 | . | . | / | . | . | . | / | /
CCOC(=O)[C@]12CCCC=C1N(Cc1cccc3ccccc13)C(=O)[C@H](CC(=O)NCCCCc1ccccc1)C2 | / | / | / | . | / | . | / | /
Cc1ccc2c(c1)c(/C=C/c1cc[n+](C)cc1)c(C)n2C | . | 54 | . | . | . | . | / | /
CCOc1ccc(CCN2C(=S)N([C@@H](Cc3ccc(O)cc3)CN3CCC[C@@H]3CN3C(=S)NC[C@@H]3CC(C)C)C[C@@H]2Cc2ccc(O)cc2)cc1 | . | / | / | . | . | . | / | /
O=C(O)C1C2C=CC(C2)C1C(=O)Nc1ccc2c(c1)OCCO2 (centres undefined) | . | . | . | . | . | . | / | / | GRK2 confirm 2=.;FAM quench CP2=.
Cc1ccc(N2C(=O)N(CC(=O)Nc3ccc([N+](=O)[O-])cc3)C(=O)C2C)cc1 (centres undefined) | . | . | 100.0 | . | . | . | / | / | GRK2 confirm 2=.;FAM quench CP2=.
COc1cc2cc(CCOC(=O)N3CCCCC3)oc(=O)c2cc1OC | . | . | 42.0 | . | . | . | . | .
